Results on 14 compounds are retold here after ChEMBL document CHEMBL1156736, “Multidentate small-molecule inhibitors of vaccinia H1-related (VHR) phosphatase decrease proliferation of cervix cancer cells” (J Med Chem, 2009).

What is called Ki is the dissociation constant of the complex between target and ligand, obtained from inhibition or displacement. A word on the IC50: it is the concentration needed to halve the response being measured.

T1 sequence (P51452 whole entry, the tested form may be a part): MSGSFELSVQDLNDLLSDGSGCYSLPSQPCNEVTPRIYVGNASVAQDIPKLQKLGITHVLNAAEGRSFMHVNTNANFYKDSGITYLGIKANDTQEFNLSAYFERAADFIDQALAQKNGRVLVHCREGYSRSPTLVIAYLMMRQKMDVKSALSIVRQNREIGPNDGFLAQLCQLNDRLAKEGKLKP

The first assay has as its target T1, Dual specificity protein phosphatase 3 (Homo sapiens, UniProt P51452). In words: Inhibition of recombinant vaccina H1-related phosphatase expressed in Escherichia coli by Michaelis-Menten kinetic studies. In short, it runs like this: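 E. coli-expressed VHR (GST-fusion, thrombin-cleaved, gel-filtered) preincubated 10 min with several fixed inhibitor concentrations in Bis-Tris pH 6.0 buffer with DTT and 5% DMSO; started with pNPP at 0.2–10 Km; initial rates at 404 nm, no-enzyme corrected; Ki and mode by nonlinear fit to competitive, uncompetitive or mixed models, compared by AICc.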
Take `O=C(/C=C/c1ccco1)/C=C/c1ccc(-c2ccc(Cl)c(Cl)c2)o1`: the Ki is 15900 nM.

Take `O=C1NC(=O)N(c2cccc(Br)c2)C(=O)/C1=C/c1ccc(-c2ccc(C(=O)O)cc2)o1` (mixture of isomers): the Ki came to 16200 nM.

For `O=C1NC(=S)/C(=C/c2ccc(-c3ccc([N+](=O)[O-])cc3)o2)S1`, the inhibition constant (Ki) was found to be 1860 nM.

For the compound `COc1ccc(N2C(=O)/C(=C/c3ccc(I)o3)C(=O)NC2=S)cc1` (mixture of isomers), the inhibition constant Ki is 4440 nM.

As for `CCOC(=O)c1[nH]nc2c1C(=O)N(c1ccc(Br)cc1)C2=O`, the Ki was found to be 2640 nM.

Turning to `Cc1ccc(C)n1-c1ccc(C(=O)O)c(O)c1`, the inhibition constant (Ki) amounted to 12800 nM.

On to `O=C(/C=C/c1ccc(-c2ccccc2[N+](=O)[O-])o1)Nc1ccc(-c2nc3ccccc3o2)cc1`, for which the Ki turned out to be 1760 nM.

In the case of `Cc1ccc(C)n1-c1ccc(SCC(=O)O)cc1`, the inhibition constant (Ki) was found to be 2090 nM.

Turning to `O=C(O)C(Cc1ccccc1)N1C(=O)/C(=C/C=C/c2ccccc2)SC1=S` (centres undefined), the Ki came to 2010 nM.

For the compound `O=C1/C(=C/c2ccc(-c3cccc(Cl)c3)o2)SC(=S)N1CCS(=O)(=O)O`, the Ki came out at 3130 nM.

In another assay the target is T1, Dual specificity protein phosphatase 3. Nature of the assay: Inhibition of recombinant vaccina H1-related phosphatase.
`O=C1/C(=C/c2cn(-c3ccccc3)nc2-c2ccc(Cl)cc2)SC(=S)N1CCS(=O)(=O)O`: the IC50 is 1800 nM.

Take `O=C1/C(=C/c2cn(-c3ccccc3)nc2-c2ccc(S(=O)(=O)N3CCOCC3)cc2)SC(=S)N1CCS(=O)(=O)O`: the IC50 is 2400 nM.

Consider `COc1ccc(-c2nn(-c3ccccc3)cc2/C=C2\SC(=S)N(CCS(=O)(=O)O)C2=O)cc1`, for which the IC50 was 1800 nM.

`Cc1ccc(-c2nn(-c3ccccc3)cc2/C=C2\SC(=S)N(CCS(=O)(=O)O)C2=O)cc1`: the half-maximal inhibitory concentration (IC50) worked out at 3100 nM.
